These results are taken from ChEMBL document CHEMBL3576816, “5'-Silylated 3'-1,2,3-triazolyl Thymidine Analogues as Inhibitors of West Nile Virus and Dengue Virus” (J Med Chem, 2015).

The inhibition is the share of the control response that was lost under treatment.

For one data set, the system named is West Nile virus. The data set can be described thus: Antiviral activity against West Nile virus infected in BHK-WII RepRen1B cells assessed as inhibition of viral replication at 10 uM after 3 days by luciferase reporter gene assay relative to control. The format is functional. The settings on record: for inhibition at 10 µM: 72 h. The gist of the method:
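Compound (DMSO, 10 μM final) added next day in triplicate; lycorine 1 μM served as control inhibitor. Three days on, live-cell Renilla substrate (1:1000 in phenol-red-free DME, 10% FBS) replaced medium. Luminescence measured; triplicate means compared with DMSO-alone wells.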
On the technique in general: Reporter assays use an easily measured gene product as a stand-in for the process of interest.

In a further data set the test system is Dengue virus. As to the kind of experiment: Antiviral activity against Dengue virus infected in BHK pD2-hRucPac-2ATG cells assessed as inhibition of viral replication at 10 uM after 3 days by luciferase reporter gene assay relative to control. The settings on record: for inhibition at 10 µM: 72 h. Type of data set: functional. The method in brief:
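Renilla luciferase-bearing DENV subgenomic replicon BHK cells, kept on 3 μg/mL puromycin, seeded at 1.5 × 10^3/well without selection. Next day, 10 μM final compound in DMSO added to triplicate wells; MPA 1 μM as control inhibitor. After 3 days, medium swapped for live-cell Renilla substrate (1:1000, phenol-red-free DME, 10% FBS). Luminescence read; triplicate mean compared with DMSO-only wells.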

Data set [1] is described as follows: Cytotoxicity against BHK cells infected with West Nile virus replicon assessed as cell viability at 10 uM after 3 days by CellTiter 96 aqueous one solution cell proliferation assay relative to control. The format is cell-based, Mesocricetus auratus. The settings on record: hamster; for Activity: bhk, 72 h, 10 µM. The method in brief:
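WNV replicon BHK cells, about 3 × 10^3/well, plated without antibiotic selection; next day compound in DMSO (10 μM final for screening, or eight serial dilutions), 3 days at 37°C, 5% CO2. Tetrazolium reagent, absorbance 450 nm, triplicate means versus DMSO wells; CC50 = 50% reduction in proliferation; CC50s mean ± SD of two experiments, top dose 200 μM.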

Data set [2] in a line: Cytotoxicity against BHK cells infected with Dengue virus replicon assessed as cell viability at 10 uM after 3 days by CellTiter 96 aqueous one solution cell proliferation assay relative to control. The format is cell-based, Mesocricetus auratus. As to conditions: hamster; for Activity: bhk, 72 h, 10 µM. The gist of the method:
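DENV replicon BHK cells, 1.5 × 10^3/well, plated without antibiotic selection; next day compound in DMSO (10 μM final for screening, or eight serial dilutions), 3 days at 37°C, 5% CO2. Tetrazolium (MTS-type) reagent, absorbance 450 nm, triplicate means versus DMSO wells; CC50 = 50% reduction in proliferation; CC50s mean ± SD of two experiments, top dose 200 μM.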
(In general: Replicon systems follow genome replication, usually without infectious particles.)

Data set [3] addresses Human immunodeficiency virus type 1 reverse transcriptase (Human immunodeficiency virus 1) (UniProt Q72547). The data set can be described thus: Inhibition of HIV1 reverse transcriptase.
Data set [4] relates to Human immunodeficiency virus 1. As to the kind of experiment: Antiviral activity against HIV1. Type of data set: functional, organism-based.
For a further data set, the system named is Hepatitis C virus. The data set can be described thus: Antiviral activity against HCV. Type of data set: functional, organism-based. As to conditions: Hepacivirus hominis.
The next data set concerns Human betaherpesvirus 5. As to the kind of experiment: Antiviral activity against Human cytomegalovirus. Type of data set: functional, organism-based.
The subject of data set [5] is unidentified influenza virus. The data set can be described thus: Antiviral activity against Influenzae virus. The format is functional, organism-based.

Molecules are shown by their SMILES. Active and inactive are the calls of the source. No cut-off for these calls is given here.

As for `Cc1cn([C@H]2C[C@H](n3nncc3C3CCCCC3)[C@@H](CO)O2)c(=O)[nH]c1=O`, the inhibition at 10 µM was 0% in the data set on West Nile virus and 10% in the data set with Dengue virus. For the same compound, the Activity in data set [1] and in [2] was 100% in each case.
With `Cc1cn([C@H]2C[C@H](n3nncc3COc3ccccc3)[C@@H](CO)O2)c(=O)[nH]c1=O`, the inhibition at 10 µM in the data set with West Nile virus and in the data set with Dengue virus was 0% throughout. Also, the Activity is 96% in data set [1] and 100% in data set [2].
In the case of `Cc1cn([C@H]2C[C@H](NC(=O)Nc3ccccc3)[C@@H](CO[Si](C)(C)C(C)(C)C)O2)c(=O)[nH]c1=O`, in data set [3], the inhibition entry was “inactive”. The inhibition entry in the data set on West Nile virus and in the data set on Dengue virus was “Active” throughout. Further, the outcome (in [4]; in the data set with Hepatitis C virus; in the data set with Human betaherpesvirus 5; in data set [5]) was inactive.
Take `Cc1cn([C@H]2C[C@H](n3nncc3C3CC3)[C@@H](CO)O2)c(=O)[nH]c1=O`: the inhibition at 10 µM with West Nile virus is 0%; in the data set with Dengue virus, 4.7%. Moreover, the results for the Activity in [1] and in data set [2] were 97% and 100%, respectively.
In the case of `CCOCOC[C@H]1O[C@@H](n2cc(C)c(=O)[nH]c2=O)C[C@@H]1n1nncc1-c1ccc2cc(OC)ccc2c1`, the inhibition at 10 µM with West Nile virus was 0%; in the data set on Dengue virus it was 13%. Also, the Activity in data set [1] amounted to 89%; in data set [2] it was 95%.
On the same counts, the results for `COc1ccc(C(OC[C@H]2O[C@@H](n3cc(C)c(=O)[nH]c3=O)C[C@@H]2n2nncc2-c2ccc3cc(OC)ccc3c2)(c2ccccc2)c2ccc(OC)cc2)cc1` are 23%, 46%, 93% and 93%.
`Cc1cn([C@H]2C[C@H](N=[N+]=[N-])[C@@H](CO[Si](C)(C)C(C)(C)C)O2)c(=O)[nH]c1=O`: the inhibition at 10 µM in the data set with West Nile virus was 17%; with Dengue virus, 3.6%. For the same compound, the figures for the Activity in data set [1] and in data set [2] were 96% and 87%, respectively.
For `Cc1cn([C@H]2C[C@H](NC(=O)c3c[nH]c4ccccc34)[C@@H](CO)O2)c(=O)[nH]c1=O`, in that order: 0%, 4.3%, 97% and 96%.
In the case of `Cc1cn([C@H]2C[C@H](N3C(=O)CSC3c3ccc4[nH]ccc4c3)[C@@H](CO)O2)c(=O)[nH]c1=O` (mixture of isomers), the inhibition at 10 µM is 9.7% with West Nile virus and 13% in the data set with Dengue virus. The Activity is listed as 100% in data set [1] and 95% in data set [2].
For `Cc1cn([C@H]2C[C@H](NC(=O)C(c3ccccc3)(c3ccccc3)c3ccccc3)[C@@H](CO)O2)c(=O)[nH]c1=O`, in that order: 0%, 16%, 95% and 94%.
As to `Cc1cn([C@H]2C[C@H](n3nncc3-c3cccc4ccccc34)[C@@H](CO)O2)c(=O)[nH]c1=O`, the figures for the inhibition at 10 µM in the data set with West Nile virus and in the data set with Dengue virus were 3.3% and 0%, respectively. Further, the Activity in [1] stood at 100%; in [2], 90%.
As for `COc1ccc2cc(-c3cnnn3[C@H]3C[C@H](n4cc(C)c(=O)[nH]c4=O)O[C@@H]3COC(C)=O)ccc2c1`, the inhibition at 10 µM with West Nile virus was 5.3%; in the data set on Dengue virus, 0%. In addition, the Activity in data set [1] is recorded as 100%; in data set [2], 97%.
In the case of `Cc1cn([C@H]2C[C@H](NC(=O)c3cccc4ccccc34)[C@@H](CO)O2)c(=O)[nH]c1=O`, the inhibition at 10 µM in the data set on West Nile virus stood at 0%; in the data set on Dengue virus it was 15%. Further, the Activity in data set [1] is listed as 87%; in [2], 98%.
Consider `Cc1cn([C@H]2C[C@H](n3nncc3-c3ccc(-c4ccccc4)cc3)[C@@H](CO)O2)c(=O)[nH]c1=O`, for which the inhibition at 10 µM in the data set on West Nile virus amounted to 23%; in the data set with Dengue virus, 2.3%. Also, the Activity in data set [1] stood at 100%; in data set [2], 92%.
As for `Cc1cn([C@H]2C[C@H](n3cc(-c4ccc5[nH]ccc5c4)nn3)[C@@H](CO)O2)c(=O)[nH]c1=O`, the results for the inhibition at 10 µM in the data set with West Nile virus and in the data set on Dengue virus were 0% and 8.2%, respectively. Besides, the Activity in [1] and in [2] was 100% each time.
As to `COc1ccc2cc(C(=O)N[C@H]3C[C@H](n4cc(C)c(=O)[nH]c4=O)O[C@@H]3CO)ccc2c1`, the inhibition at 10 µM in the data set with West Nile virus and in the data set on Dengue virus was 0% in each case. The Activity in data set [1] and in data set [2] was 100% throughout.
Turning to `Cc1cn([C@H]2C[C@H](NC(=O)c3c4ccccc4cc4ccccc34)[C@@H](CO)O2)c(=O)[nH]c1=O`, the inhibition at 10 µM in the data set on West Nile virus and with Dengue virus was 0% in each case. The Activity in data set [1] was determined as 92%; in [2] it was 95%.
Consider `Cc1cn([C@H]2C[C@H](n3cc(-c4ccc(-c5ccccc5)cc4)nn3)[C@@H](CO)O2)c(=O)[nH]c1=O`, for which the inhibition at 10 µM in the data set with West Nile virus was found to be 14%; with Dengue virus, 10%. Besides, the Activity in data set [1] and in data set [2] was 100% throughout.
With `Cc1cn([C@H]2C[C@H](N3C(=O)CSC3c3c4ccccc4cc4ccccc34)[C@@H](CO)O2)c(=O)[nH]c1=O` (mixture of isomers), the inhibition at 10 µM was determined as 12% in the data set on West Nile virus and 0% in the data set with Dengue virus. Further, the Activity in data set [1] is recorded as 100%; in data set [2] it was 96%.
With `Cc1cn([C@H]2C[C@H](N=[N+]=[N-])[C@@H](CO)O2)c(=O)[nH]c1=O` [ZIDOVUDINE], the inhibition at 10 µM in the data set with West Nile virus and in the data set with Dengue virus was 0% in each case. For the same compound, the viability at 72 h, 10 µM in data set [1] (BHK cells infected with West Nile virus replicon, read-out: Activity) amounted to 83%; in data set [2] (BHK cells infected with Dengue virus replicon, read-out: Activity), 89%.
For `COc1ccc2cc(-c3cnnn3[C@H]3C[C@H](n4cc(C)c(=O)[nH]c4=O)O[C@@H]3CO)ccc2c1`, the inhibition at 10 µM in the data set on West Nile virus stood at 7.4%; in the data set with Dengue virus, 0%. Also, the Activity in data set [1] and in data set [2] was 100% throughout.
On to `Cc1cn([C@H]2C[C@H](n3nncc3-c3ccc(Oc4ccccc4)cc3)[C@@H](CO)O2)c(=O)[nH]c1=O`, for which the results for the inhibition at 10 µM in the data set with West Nile virus and with Dengue virus were 9% and 0%, respectively. For the same compound, the values for the Activity in data set [1] and in data set [2] were 99% and 100%, respectively.
On to `Cc1cn([C@H]2C[C@H](n3nncc3-c3ccccc3)[C@@H](CO)O2)c(=O)[nH]c1=O`, for which the inhibition at 10 µM was found to be 4% in the data set with West Nile virus and 0% in the data set with Dengue virus. Moreover, the Activity amounted to 99% in data set [1] and 100% in [2].
`COc1ccc2cc(-c3cnnn3[C@H]3C[C@H](n4cc(C)c(=O)[nH]c4=O)O[C@@H]3COC3CCCCO3)ccc2c1` (stereo not given in full): the inhibition at 10 µM in the data set on West Nile virus was determined as 1%; with Dengue virus, 21%. Also, the results for the Activity in data set [1] and in [2] were 75% and 92%, respectively.
As to `COC[C@H]1O[C@@H](n2cc(C)c(=O)n(C)c2=O)C[C@@H]1n1nncc1-c1ccc2cc(OC)ccc2c1`, the inhibition at 10 µM with West Nile virus and in the data set with Dengue virus was 0% in each case. Further, the Activity in data set [1] and in [2] was 100% throughout.
As to `Cc1cn([C@H]2C[C@H](N3C(=O)CSC3c3ccccc3)[C@@H](CO)O2)c(=O)[nH]c1=O` (mixture of isomers), the inhibition at 10 µM with West Nile virus and in the data set with Dengue virus was 0% in each case. For the same compound, the Activity in data set [1] came out at 99%; in data set [2], 100%.
With `Cc1cn([C@H]2C[C@H](NC(=O)c3ccc4ccccc4c3)[C@@H](CO)O2)c(=O)[nH]c1=O`, the results for the inhibition at 10 µM in the data set on West Nile virus and in the data set on Dengue virus were 0% and 45%, respectively. Also, the Activity turned out to be 92% in [1] and 97% in data set [2].
For `Cc1cn([C@H]2C[C@H](n3nncc3-c3cc4ccccc4c4ccccc34)[C@@H](CO)O2)c(=O)[nH]c1=O`, the inhibition at 10 µM in the data set on West Nile virus and in the data set with Dengue virus was 0% in each case. Moreover, the values for the Activity in data set [1] and in [2] were 100% and 95%, respectively.
